The source made the active and inactive calls. The calls are words filed in the database; no cut-off is given here.
Columns and labels:
[1] = (§1) Reversal of LPS-induced RGS10 silencing in mouse single close BV-2 cells assessed as RGS10 protein level by measuring LPS response measured after 24 hrs by Nano-Glo HiBit Lytic detection assay; type: functional; set-up: concentration or dose not given beside the values
In short: (§2)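 HiBiT-knock-in BV-2 single clone exposed to LPS at 10 ng/mL final for 24 h at 37 °C in phenol red-free assay medium; RGS10-HiBiT measured by Nano-Glo HiBiT lytic detection (LgBiT 1:100, substrate 1:50), luminescence read after 15 min at room temperature.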

[2] = Induction of RGS10 expression in mouse single close BV-2 cells assessed as RGS10 protein level by measuring luminescence signal measured after 24 hrs by Nano-Glo HiBit Lytic detection assay; type: functional; set-up: concentration or dose not given beside the values
In short: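 BV-2-RGS10-HiBiT single-clone cells (CRISPR HiBiT tag at RGS10 C-terminus) in phenol red-free DMEM, 10% ultralow IgG FBS; IFNγ 10 ng/mL final plus compound 1–100 μM, 24 h, 37 °C. GF-AFC viability fluorescence (390/505) read first, then Nano-Glo HiBiT lytic luminescence (LgBiT 1:100, substrate 1:50); RLU/RFU expressed as % of IFNγ alone; 4 independent experiments in triplicate.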

[3] = Reversal of IFNgamma-induced RGS10 silencing in mouse single close BV-2 cells assessed as IFN response measured after 24 hrs by Nano-Glo HiBit Lytic detection assay relative to control; type: functional; set-up: concentration or dose not given beside the values
In short: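 HiBiT-tagged BV-2-RGS10 clone treated with compound at 20 μM plus IFNγ 10 ng/mL for 24 h at 37 °C; viability by GF-AFC fluorescence, then HiBiT lytic luminescence; signal normalized RLU/RFU, expressed as % of IFNγ-alone signal; four independent experiments in triplicate, one-way ANOVA with Dunnett's test.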

BV-2 [4] = test: Reversal of IFNgamma-induced RGS10 silencing in mouse single close BV-2 cells assessed as suppression of RGS10 protein level at 20 uM measured after 24 hrs by Western blot analysis; type: functional, cell-based
In short: (§3)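 Parental BV-2 cells, IFNγ 10 ng/mL with compound 20 μM for 24 h or 48 h; lysates in Tris/NaCl/Triton/SDS buffer with protease inhibitors, equal protein on 12% SDS-PAGE, goat anti-RGS10 (1:1,000) with β-actin or GAPDH loading control, infrared secondary detection; four independent experiments in duplicate.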

BV-2 [5] = test: Reversal of IFNgamma-induced inflammatory gene expression in mouse single close BV-2 cells assessed as reversal of COX-2 expression at 20 uM measured after 24 hrs by qRT-PCR analysis; type: functional, cell-based
In short: (§4)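 BV-2 cells treated 24 h with IFNγ 10 ng/mL with or without compound at 20 μM; iNOS, COX-2 and TNFα mRNA measured by one-step qRT-PCR (100 ng RNA template, 0.4 μM primers, 40 cycles), Cq read each cycle.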

BV-2 [6] = test: Reversal of IFNgamma-induced inflammatory gene expression in mouse single close BV-2 cells assessed as reversal of TNFalpha expression at 20 uM measured after 24 hrs by qRT-PCR analysis; type: functional, cell-based; in short: as §4
[7] = Reversal of IFNgamma-induced RGS10 silencing in mouse single close BV-2 cells assessed as RGS10 protein level by measuring luminescence signal measured after 24 hrs by Nano-Glo HiBit Lytic detection assay; conditions: BV-2, 24 h
BV-2 [8] = test: Reversal of IFNgamma-induced inflammatory gene expression in mouse single close BV-2 cells assessed as reversal of iNOS expression at 20 uM measured after 24 hrs by qRT-PCR analysis; type: functional, cell-based; in short: as §4
BV-2 [9] = test: Reversal of IFNgamma-induced RGS10 silencing in mouse single close BV-2 cells assessed as increase in of RGS10 mRNA level measured after 24 hrs by qRT-PCR analysis; type: functional, cell-based; conditions: dose 0.5-20 µM
In short: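 Parental BV-2 cells given IFNγ 10 ng/mL for 24 h with compound 0.5–20 μM; RGS10 mRNA by one-step qRT-PCR (100 ng RNA, 0.4 μM primers; RT 55 °C 10 min, 40 cycles 95 °C/60 °C), Cq values with melt curve.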

BV-2 [10] = test: Reversal of IFNgamma-induced RGS10 silencing in mouse single close BV-2 cells assessed as suppression of RGS10 protein level at 20 uM measured after 48 hrs by Western blot analysis; type: functional, cell-based; in short: as §3
BV-2 [11] = test: as §1; type: functional; set-up: concentration or dose not given beside the values; in short: as §2

Row | EC50 [7] [µM] | SMILES | Activity [1] [%] | Activity [2] [%] | Activity [3] [%] | Activity (BV-2 [4]) | Activity (BV-2 [5]) | Activity (BV-2 [6]) | Activity (BV-2 [8]) | Activity (BV-2 [9]) | Activity (BV-2 [10]) | Activity (BV-2 [11])
1 |  | COc1cccc(CNC(=O)c2ccc3c(Cl)c4c(nc3c2)CCCC4)c1 | 97.4 | 104.6 | 141.3 |  |  |  |  |  |  | 
2 |  | COCCOC1CCN(C(=O)Nc2ccc(C(=O)OC)cc2)CC1 | 121.7 | 101.2 | 106.7 |  |  |  |  |  |  | 
3 |  | CCNc1ncnc2sc3c(c12)CCN(Cc1ccncc1)C3 | 89.5 | 97.1 | 94 |  |  |  |  |  |  | 
4 | 13.8 | Cc1cc(C)c2c(=O)cc(CN(Cc3ccccc3)Cc3ccco3)[nH]c2c1 | 92.8 | 98.5 | 230.6 | inactive | Active | inactive | Active |  |  | 
5 | 33.6 | CCc1cc(-c2csc(S(=O)(=O)Nc3ccc(C)cc3Br)c2)on1 | 104.1 | 76.8 | 206.2 | inactive | Active | inactive | Active | Dose-dependent-effect; Significant Reversal Achieved At > 5 Um | Active | 
6 | 78.8 | Cc1oc(-c2ccc(Cl)cc2)nc1CN1CCCC(C(=O)N2CCN(C(=O)c3ccco3)CC2)C1 (centres undefined) | 116.9 | 101.8 | 172.8 | inactive |  | inactive | Active |  |  | 
7 |  | CCOc1ccc(-c2nc(C3CC(=O)N(c4ccc(C)cc4)C3)no2)cc1 (centres undefined) | 104.7 | 85.6 | 97.4 |  |  |  |  |  |  | 
8 |  | CC1=NS(=O)(=O)N(C)C=C1C(=O)OCc1nc(-c2cccc(F)c2)no1 | 90.3 | 78.9 | 94.3 |  |  |  |  |  |  | 
9 |  | Cc1cccc(-n2c(=O)c3c(cc(C)n3C)n(CC(=O)Nc3ccc(C(F)(F)F)cc3)c2=O)c1 | 113.8 | 95.9 | 145.1 |  |  |  |  |  |  | 
10 |  | O=C(Nc1ccc(F)cc1)c1cc2n(n1)CC(c1ccc3c(c1)OCO3)OC2 (centres undefined) | 105.3 | 113.8 | 123.2 |  |  |  |  |  |  | 
11 |  | COc1ccc(C2NC(=O)N(CC(=O)N3CCCCCC3)C3=C2C(=O)OC3)cc1 (centres undefined) | 87.4 | 104.8 | 102.4 |  |  |  |  |  |  | 
12 | 31.2 | O=C(CN1C(=O)NC(c2ccc(Cl)cc2)C2=C1COC2=O)Nc1cc(F)cc(F)c1 (centres undefined) | 80.4 | 56.8 | 186.7 | inactive |  | inactive | Active |  |  | 
13 | 23.5 | O=C(CN1C(=O)NC(c2ccc(Cl)cc2)C2=C1COC2=O)Nc1ccc(F)c(F)c1 (centres undefined) | 84.1 | 69.6 | 171.6 | inactive |  | inactive | Active |  |  | 
14 |  | Cc1ccc(-n2c(=O)c3c(cc(C)n3C)n(CC(=O)Nc3ccc(Br)cc3F)c2=O)cc1 |  | 156.8 | 90.1 |  |  |  |  |  |  | inactive
15 |  | Cc1cc(C)cc(Nc2nc(C)cc(=O)n2CC(=O)Nc2cccc(C#N)c2)c1 | 105.8 | 116.1 | 102.4 |  |  |  |  |  |  | 

Source: ChEMBL document CHEMBL6078650, “A Phenotypic High-Throughput Screen Identifies Small Molecule Modulators of Endogenous RGS10 in BV-2 Cells” (J Med Chem, 2024)
